Experimental data reported in ChEMBL document CHEMBL3407339, “A novel series of thiazolyl-pyrazoline derivatives: synthesis and evaluation of antifungal activity, cytotoxicity and genotoxicity” (Eur J Med Chem, 2015).
Converted amounts (≈) assume the structure as drawn.

Tests used:
Salmonella typhimurium [1] = test: Mutagenicity in Salmonella typhimurium TA98 at 0.156 mg/ml after 48 hrs by AMES MPF assay in absence of Sprague-Dawley rat liver microsomal S9 fraction relative to baseline; format: toxicity, organism-based; details: salmonella enterica subsp. enterica serovar typhimurium
Outline: (§1)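 Ames MPF fluctuation test with TA98/TA100. Overnight cultures (37 °C, 14–16 h) mixed with exposure medium; ±Aroclor-1254-induced rat liver S9 (final 4.5% v/v). Compounds in DMSO, 0.156–5 mg/mL. 90 min exposure at 37 °C, then indicator medium; 48 wells per concentration, 48 h at 37 °C, in triplicate. Yellow wells counted; fold induction over baseline (mean + 1 SD of zero-dose control).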

Salmonella typhimurium [2] = test: Mutagenicity in Salmonella typhimurium TA100 at 0.3125 mg/ml after 48 hrs by AMES MPF assay in absence of Sprague-Dawley rat liver microsomal S9 fraction relative to baseline; format: toxicity, organism-based; details: salmonella enterica subsp. enterica serovar typhimurium; outline: as §1
Fusarium solani = test: Antifungal activity against Fusarium solani NRRL 13414 after 72 hrs by broth microdilution assay; format: functional; details: NRRL 13414, 72 h
Outline: (§2)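 Compounds dissolved in DMSO, diluted in sterile distilled water from 4 to 0.0039 mg/mL. Molds grown on PDA at 25 °C for 5 days, suspended in double-strength PDB at 10⁵ spores/mL. Incubated at 25 °C for 72 h; mycelial growth read under stereo microscope. MIC = lowest concentration inhibiting visible growth. Ketoconazole reference.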

Candida albicans = test: Antifungal activity against Candida albicans ATCC 90028 after 48 hrs by broth microdilution assay; format: functional; details: ATCC 90028, 48 h
Outline: (§3)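 Broth microdilution of DMSO stocks serially diluted in sterile water (4 to 0.0039 mg/mL). Yeasts grown on SDA at 37 °C for 24 h, suspended in double-strength PDB at 10⁵ spores/mL. Incubated at 37 °C for 48 h, then sprayed with 0.5% aqueous TTC. MIC = lowest concentration inhibiting visible growth. Ketoconazole reference.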

Candida parapsilosis = test: Antifungal activity against Candida parapsilosis NRLL Y 12696 after 48 hrs by broth microdilution assay; format: functional; details: Lodderomyces parapsilosis, NRLL Y 12696, 48 h; outline: as §3
Salmonella typhimurium [3] = test: Mutagenicity in Salmonella typhimurium TA98 at 0.3125 mg/ml after 48 hrs by AMES MPF assay in absence of Sprague-Dawley rat liver microsomal S9 fraction relative to baseline; format: toxicity, organism-based; details: salmonella enterica subsp. enterica serovar typhimurium; outline: as §1
Salmonella typhimurium [4] = test: Mutagenicity in Salmonella typhimurium TA100 at 0.3125 mg/ml after 48 hrs by AMES MPF assay in presence of Sprague-Dawley rat liver microsomal S9 fraction relative to baseline; format: toxicity, organism-based; details: salmonella enterica subsp. enterica serovar typhimurium; outline: as §1
Salmonella typhimurium [5] = test: Mutagenicity in Salmonella typhimurium TA98 at 5 mg/ml after 48 hrs by AMES MPF assay in absence of Sprague-Dawley rat liver microsomal S9 fraction relative to baseline; format: toxicity, organism-based; details: salmonella enterica subsp. enterica serovar typhimurium; outline: as §1
Aspergillus parasiticus = test: Antifungal activity against Aspergillus parasiticus NRRL 465 after 72 hrs by broth microdilution assay; format: functional; details: NRRL 465, 72 h; outline: as §2
Candida tropicalis = test: Antifungal activity against Candida tropicalis NRLL Y 12968 after 48 hrs by broth microdilution assay; format: functional; details: NRLL Y 12968, 48 h; outline: as §3
[6] = Cytotoxicity against mouse NIH/3T3 cells after 24 hrs by XTT assay; format: cell-based; details: NIH3T3, 24 h
Outline: (§4)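 A549 cells in RPMI and NIH/3T3 cells in DMEM, each with fetal calf serum, antibiotics and 7.5% NaHCO₃, at 37 °C, 5% CO₂. Seeded at 20,000 cells/well, 24 h, then compounds added in medium at 500–3.9 doses (final DMSO <0.1%) for 24 h. XTT read after 3 h at 480 nm (ref 680 nm). IC₅₀ by non-linear regression; triplicates; cisplatin control.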

Salmonella typhimurium [7] = test: Mutagenicity in Salmonella typhimurium TA98 at 1.25 mg/ml after 48 hrs by AMES MPF assay in presence of Sprague-Dawley rat liver microsomal S9 fraction relative to baseline; format: toxicity, organism-based; details: salmonella enterica subsp. enterica serovar typhimurium; outline: as §1
Salmonella typhimurium [8] = test: Mutagenicity in Salmonella typhimurium TA100 at 1.25 mg/ml after 48 hrs by AMES MPF assay in absence of Sprague-Dawley rat liver microsomal S9 fraction relative to baseline; format: toxicity, organism-based; details: salmonella enterica subsp. enterica serovar typhimurium; outline: as §1
Salmonella typhimurium [9] = test: Mutagenicity in Salmonella typhimurium TA100 at 2.5 mg/ml after 48 hrs by AMES MPF assay in absence of Sprague-Dawley rat liver microsomal S9 fraction relative to baseline; format: toxicity, organism-based; details: salmonella enterica subsp. enterica serovar typhimurium; outline: as §1
Salmonella typhimurium [10] = test: Mutagenicity in Salmonella typhimurium TA98 at 0.625 mg/ml after 48 hrs by AMES MPF assay in presence of Sprague-Dawley rat liver microsomal S9 fraction relative to baseline; format: toxicity, organism-based; details: salmonella enterica subsp. enterica serovar typhimurium; outline: as §1
Salmonella typhimurium [11] = test: Mutagenicity in Salmonella typhimurium TA100 at 5 mg/ml after 48 hrs by AMES MPF assay in presence of Sprague-Dawley rat liver microsomal S9 fraction relative to baseline; format: toxicity, organism-based; details: salmonella enterica subsp. enterica serovar typhimurium; outline: as §1
Salmonella typhimurium [12] = test: Mutagenicity in Salmonella typhimurium TA100 at 0.156 mg/ml after 48 hrs by AMES MPF assay in presence of Sprague-Dawley rat liver microsomal S9 fraction relative to baseline; format: toxicity, organism-based; details: salmonella enterica subsp. enterica serovar typhimurium; outline: as §1
Salmonella typhimurium [13] = test: Mutagenicity in Salmonella typhimurium TA100 at 5 mg/ml after 48 hrs by AMES MPF assay in absence of Sprague-Dawley rat liver microsomal S9 fraction relative to baseline; format: toxicity, organism-based; details: salmonella enterica subsp. enterica serovar typhimurium; outline: as §1
Salmonella typhimurium [14] = test: Mutagenicity in Salmonella typhimurium TA98 at 0.156 mg/ml after 48 hrs by AMES MPF assay in presence of Sprague-Dawley rat liver microsomal S9 fraction relative to baseline; format: toxicity, organism-based; details: salmonella enterica subsp. enterica serovar typhimurium; outline: as §1
Salmonella typhimurium [15] = test: Mutagenicity in Salmonella typhimurium TA98 at 0.625 mg/ml after 48 hrs by AMES MPF assay in absence of Sprague-Dawley rat liver microsomal S9 fraction relative to baseline; format: toxicity, organism-based; details: salmonella enterica subsp. enterica serovar typhimurium; outline: as §1
Salmonella typhimurium [16] = test: Mutagenicity in Salmonella typhimurium TA98 at 2.5 mg/ml after 48 hrs by AMES MPF assay in absence of Sprague-Dawley rat liver microsomal S9 fraction relative to baseline; format: toxicity, organism-based; details: salmonella enterica subsp. enterica serovar typhimurium; outline: as §1
Salmonella typhimurium [17] = test: Mutagenicity in Salmonella typhimurium TA98 at 2.5 mg/ml after 48 hrs by AMES MPF assay in presence of Sprague-Dawley rat liver microsomal S9 fraction relative to baseline; format: toxicity, organism-based; details: salmonella enterica subsp. enterica serovar typhimurium; outline: as §1
Salmonella typhimurium [18] = test: Mutagenicity in Salmonella typhimurium TA100 at 0.156 mg/ml after 48 hrs by AMES MPF assay in absence of Sprague-Dawley rat liver microsomal S9 fraction relative to baseline; format: toxicity, organism-based; details: salmonella enterica subsp. enterica serovar typhimurium; outline: as §1
Salmonella typhimurium [19] = test: Mutagenicity in Salmonella typhimurium TA98 at 0.3125 mg/ml after 48 hrs by AMES MPF assay in presence of Sprague-Dawley rat liver microsomal S9 fraction relative to baseline; format: toxicity, organism-based; details: salmonella enterica subsp. enterica serovar typhimurium; outline: as §1
[Candida] zeylanoides = Antifungal activity against Candida zeylanoides NRLL Y 1774 after 48 hrs by broth microdilution assay; format: functional; details: Dujonia zeylanoides, NRLL Y 1774, 48 h; outline: as §3
Aspergillus flavus = test: Antifungal activity against Aspergillus flavus NRRL 980 after 72 hrs by broth microdilution assay; format: functional; details: NRRL 980, 72 h; outline: as §2
Pichia kudriavzevii = test: Antifungal activity against Candida krusei NRLL Y 7179 after 48 hrs by broth microdilution assay; format: functional; details: NRLL Y 7179, 48 h; outline: as §3
Salmonella typhimurium [20] = test: Mutagenicity in Salmonella typhimurium TA98 at 5 mg/ml after 48 hrs by AMES MPF assay in presence of Sprague-Dawley rat liver microsomal S9 fraction relative to baseline; format: toxicity, organism-based; details: salmonella enterica subsp. enterica serovar typhimurium; outline: as §1
Aspergillus niger = test: Antifungal activity against Aspergillus niger ATCC 1094 after 72 hrs by broth microdilution assay; format: functional; details: ATCC 1094, 72 h; outline: as §2
Nakaseomyces glabratus = test: Antifungal activity against Candida glabrata clinical isolate after 48 hrs by broth microdilution assay; format: functional; outline: as §3
Salmonella typhimurium [21] = test: Mutagenicity in Salmonella typhimurium TA100 at 1.25 mg/ml after 48 hrs by AMES MPF assay in presence of Sprague-Dawley rat liver microsomal S9 fraction relative to baseline; format: toxicity, organism-based; details: salmonella enterica subsp. enterica serovar typhimurium; outline: as §1
A549 = test: Antiproliferative activity against human A549 cells after 24 hrs by XTT assay; format: functional, cell-based; details: A549, 24 h; outline: as §4
Salmonella typhimurium [22] = test: Mutagenicity in Salmonella typhimurium TA100 at 0.625 mg/ml after 48 hrs by AMES MPF assay in presence of Sprague-Dawley rat liver microsomal S9 fraction relative to baseline; format: toxicity, organism-based; details: salmonella enterica subsp. enterica serovar typhimurium; outline: as §1
Salmonella typhimurium [23] = test: Mutagenicity in Salmonella typhimurium TA100 at 2.5 mg/ml after 48 hrs by AMES MPF assay in presence of Sprague-Dawley rat liver microsomal S9 fraction relative to baseline; format: toxicity, organism-based; details: salmonella enterica subsp. enterica serovar typhimurium; outline: as §1
Salmonella typhimurium [24] = test: Mutagenicity in Salmonella typhimurium TA100 at 0.625 mg/ml after 48 hrs by AMES MPF assay in absence of Sprague-Dawley rat liver microsomal S9 fraction relative to baseline; format: toxicity, organism-based; details: salmonella enterica subsp. enterica serovar typhimurium; outline: as §1
Salmonella typhimurium [25] = test: Mutagenicity in Salmonella typhimurium TA98 at 1.25 mg/ml after 48 hrs by AMES MPF assay in absence of Sprague-Dawley rat liver microsomal S9 fraction relative to baseline; format: toxicity, organism-based; details: salmonella enterica subsp. enterica serovar typhimurium; outline: as §1

Cc1ccc(C2=NN(c3nc(-c4ccc(S(C)(=O)=O)cc4)cs3)C(c3ccc(F)cc3)C2)s1 (stereo unspecified)
fold change (FC) (Salmonella typhimurium [1]): 0.67
fold change (FC) (Salmonella typhimurium [2]): 1.04
MIC (Fusarium solani): 250 µg/mL (≈ 502 µM)
MIC (Candida albicans): 250 µg/mL (≈ 502 µM)
MIC (Candida parapsilosis): 250 µg/mL (≈ 502 µM)
fold change (FC) (Salmonella typhimurium [3]): 0.22
fold change (FC) (Salmonella typhimurium [4]): 0.73
fold change (FC) (Salmonella typhimurium [5]): 0.89
MIC (Aspergillus parasiticus): 250 µg/mL (≈ 502 µM)
MIC (Candida tropicalis): 250 µg/mL (≈ 502 µM)
IC50 [6]: 374 µg/mL (≈ 751 µM)
fold change (FC) (Salmonella typhimurium [7]): 0.95
fold change (FC) (Salmonella typhimurium [8]): 0.52
fold change (FC) (Salmonella typhimurium [9]): 0.52
fold change (FC) (Salmonella typhimurium [10]): 1.63
fold change (FC) (Salmonella typhimurium [11]): 0.93
fold change (FC) (Salmonella typhimurium [12]): 0.73
fold change (FC) (Salmonella typhimurium [13]): 1.09
fold change (FC) (Salmonella typhimurium [14]): 0.41
fold change (FC) (Salmonella typhimurium [15]): 0.44
fold change (FC) (Salmonella typhimurium [16]): 0.67
fold change (FC) (Salmonella typhimurium [17]): 1.36
fold change (FC) (Salmonella typhimurium [18]): 0.78
fold change (FC) (Salmonella typhimurium [19]): 0.27
MIC ([Candida] zeylanoides): 250 µg/mL (≈ 502 µM)
MIC (Aspergillus flavus): 125 µg/mL (≈ 251 µM)
MIC (Pichia kudriavzevii): 250 µg/mL (≈ 502 µM)
fold change (FC) (Salmonella typhimurium [20]): 0.81
MIC (Aspergillus niger): 250 µg/mL (≈ 502 µM)
MIC (Nakaseomyces glabratus): 125 µg/mL (≈ 251 µM)
fold change (FC) (Salmonella typhimurium [21]): 0.8
IC50 (A549): > 500 µg/mL
fold change (FC) (Salmonella typhimurium [22]): 0.93
fold change (FC) (Salmonella typhimurium [23]): 1.26
fold change (FC) (Salmonella typhimurium [24]): 0.99
fold change (FC) (Salmonella typhimurium [25]): 0.89
